Data taken from ChEMBL document CHEMBL3046679, “Design, synthesis, and biological activities of arylmethylamine substituted chlorotriazine and methylthiotriazine compounds” (J Agric Food Chem, 2011).
Activity calls are given as the source filed them. The calls are words filed in the database; no cut-off is given here.

Tests used:
Plasmopara viticola [1] = experiment: Fungicidal activity against Plasmopara viticola assessed as inhibition of disease development in compound treated leaf pieces at 200 ppm relative to untreated control (grapevine-preventative); assay type: functional
Summary of the method: (§1)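 Preventative leaf-piece test on host tissue (tomato, vine, wheat or barley). Formulated compound applied at 200, 60 and 20 ppm before spore inoculation. Disease scored 3–9 days after inoculation, depending on the pathogen, as percent inhibition of disease development versus untreated controls. Values are the mean across replicates.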

Phytophthora infestans [2] = experiment: Fungicidal activity against Phytophthora infestans assessed as inhibition of mycelia growth at 200 ppm; assay type: functional, organism-based
Brassica napus = experiment: Herbicidal activity against Brassica napus (oilseed rape) at 1.5 kg/ha preemergence treatment measured after 10 days by glasshouse test; assay type: functional; conditions: pre-emergence, 240 h
Summary of the method: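 Glasshouse pre/postemergence test, each treatment in triplicate. Above-ground fresh weight measured 10 days after treatment. Result expressed as percent inhibition versus control, from 0 (no control) to 100 (complete control); glyphosate used as positive control.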

Uromyces viciae-fabae = experiment: Fungicidal activity against Uromyces viciae-fabae assessed as inhibition of mycelia growth at 100 ppm; assay type: functional, organism-based
Summary of the method: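 Leaf-piece assay on bean at 100 ppm, with compound applied before spore inoculation and two replicates. Each well scored 99 for complete inhibition, 55 for partial and 0 for none; value is the mean score across replicates.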

[3] = system: Blumeria graminis f. sp. tritici; experiment: Fungicidal activity against Blumeria graminis f. sp. tritici assessed as inhibition of disease development in compound treated leaf pieces at 200 ppm relative to untreated control (wheat-preventative); assay type: functional
Plasmopara viticola [4] = experiment: Fungicidal activity against Plasmopara viticola assessed as inhibition of disease development in compound treated leaf pieces at 20 ppm relative to untreated control (grapevine-preventative); assay type: functional; summary of the method: as §1
Phytophthora infestans [5] = experiment: Fungicidal activity against Phytophthora infestans assessed as inhibition of disease development in compound treated leaf pieces at 60 ppm relative to untreated control (tomato-preventative); assay type: functional; summary of the method: as §1
Alternaria solani = experiment: Fungicidal activity against Alternaria solani assessed as inhibition of disease development in compound treated leaf pieces at 200 ppm relative to untreated control (tomato-preventative); assay type: functional; summary of the method: as §1
Puccinia triticina = experiment: Fungicidal activity against Puccinia triticina assessed as inhibition of disease development in compound treated leaf pieces at 200 ppm relative to untreated control (wheat-preventative); assay type: functional; summary of the method: as §1
Phytophthora infestans [6] = experiment: Fungicidal activity against Phytophthora infestans assessed as inhibition of disease development in compound treated leaf pieces at 20 ppm relative to untreated control (tomato-preventative); assay type: functional; summary of the method: as §1
Phytophthora infestans [7] = experiment: Fungicidal activity against Phytophthora infestans assessed as inhibition of disease development in compound treated leaf pieces at 200 ppm relative to untreated control (tomato-preventative); assay type: functional; summary of the method: as §1
Pyrenophora teres = experiment: Fungicidal activity against Pyrenophora teres assessed as inhibition of disease development in compound treated leaf pieces at 60 ppm relative to untreated control (barley-preventative); assay type: functional; summary of the method: as §1

CC(C)Nc1nc(Cl)nc(NCc2ccc(F)cc2)n1
inhibition at 200 ppm (Plasmopara viticola [1]): 50% | inhibition (Phytophthora infestans [2]): inactive | inhibition at 1500 g/ha (Brassica napus): 100% | inhibition (Uromyces viciae-fabae): Active | inhibition at 200 ppm [3]: 70% | inhibition at 20 ppm (Plasmopara viticola [4]): 0% | inhibition at 60 ppm (Phytophthora infestans [5]): 0% | inhibition at 200 ppm (Alternaria solani): 0% | inhibition at 200 ppm (Puccinia triticina): 100% | inhibition at 20 ppm (Phytophthora infestans [6]): 0% | inhibition at 200 ppm (Phytophthora infestans [7]): 0% | inhibition at 60 ppm (Pyrenophora teres): 0%
